Measurements published in ChEMBL document CHEMBL4308918, “Rational Design of Cell-Active Inhibitors of PARP10” (ACS Med Chem Lett, 2019).
One block for each compound: values may come before it.

Legend:
[1] = target: T1, Protein mono-ADP-ribosyltransferase PARP10 (Homo sapiens, UniProt Q53GL7); assay: Inhibition of human PARP10 catalytic domain assessed as reduction in MARylation of His6-tagged SRPK2 substrate after 60 mins in presence of NAD+ by chemifluorescence assay
T1 sequence (Q53GL7 whole entry): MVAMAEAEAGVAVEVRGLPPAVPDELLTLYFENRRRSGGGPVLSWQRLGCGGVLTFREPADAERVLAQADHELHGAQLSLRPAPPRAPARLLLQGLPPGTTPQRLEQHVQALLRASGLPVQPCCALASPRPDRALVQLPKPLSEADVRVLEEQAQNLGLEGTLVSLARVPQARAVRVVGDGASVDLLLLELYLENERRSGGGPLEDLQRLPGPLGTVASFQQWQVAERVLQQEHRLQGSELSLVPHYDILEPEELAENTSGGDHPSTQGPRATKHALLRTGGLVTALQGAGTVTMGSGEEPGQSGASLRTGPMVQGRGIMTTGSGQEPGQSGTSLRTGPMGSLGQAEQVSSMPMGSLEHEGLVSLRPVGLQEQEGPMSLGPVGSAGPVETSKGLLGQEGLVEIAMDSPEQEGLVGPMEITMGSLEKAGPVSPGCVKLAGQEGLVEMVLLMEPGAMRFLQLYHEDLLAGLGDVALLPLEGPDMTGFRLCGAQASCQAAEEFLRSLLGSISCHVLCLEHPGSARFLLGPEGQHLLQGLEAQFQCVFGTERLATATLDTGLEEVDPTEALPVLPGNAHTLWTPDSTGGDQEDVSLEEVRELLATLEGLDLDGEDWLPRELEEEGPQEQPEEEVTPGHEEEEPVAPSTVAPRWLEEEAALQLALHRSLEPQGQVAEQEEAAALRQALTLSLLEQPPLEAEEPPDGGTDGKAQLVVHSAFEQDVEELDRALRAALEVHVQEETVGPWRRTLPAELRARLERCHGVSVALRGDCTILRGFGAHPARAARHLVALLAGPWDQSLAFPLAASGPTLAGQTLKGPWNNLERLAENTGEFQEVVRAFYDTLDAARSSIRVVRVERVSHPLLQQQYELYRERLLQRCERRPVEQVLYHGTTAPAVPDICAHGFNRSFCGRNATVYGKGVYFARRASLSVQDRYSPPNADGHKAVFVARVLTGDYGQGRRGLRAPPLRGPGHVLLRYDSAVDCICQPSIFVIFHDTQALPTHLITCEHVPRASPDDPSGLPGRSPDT

Homo sapiens [2] = species: Homo sapiens; assay: Selectivity ratio of IC50 for human PARP5B catalytic domain (1 to 572 residues) to IC50 for human PARP10 catalytic domain
How it was run: (§1)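 Selectivity ratio is the IC50 for the given PARP divided by the IC50 for PARP10 catalytic domain. IC50s came from the 6-a-NAD+ SRPK2 plate assay or, for cell-expressed PARPs, the immunoprecipitation auto-MARylation assay.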

Homo sapiens [3] = species: Homo sapiens; assay: Selectivity ratio of IC50 for full length human PARP3 to IC50 for human PARP10 catalytic domain; how it was run: as §1
Homo sapiens [4] = species: Homo sapiens; assay: Selectivity ratio of IC50 for GFP-tagged human PARP8 expressed in HEK293T cells to IC50 for human PARP10 catalytic domain; format: cell-based; how it was run: as §1
Homo sapiens [5] = species: Homo sapiens; assay: Selectivity ratio of IC50 for human transmembrane domain deficient His-SUMO-tagged PARP16 expressed in Escherichia coli BL21 to IC50 for human PARP10 catalytic domain; how it was run: as §1
Homo sapiens [6] = species: Homo sapiens; assay: Selectivity ratio of IC50 for human PARP15 catalytic domain to IC50 for human PARP10 catalytic domain; how it was run: as §1
[7] = target: Protein mono-ADP-ribosyltransferase PARP4 (Homo sapiens, UniProt Q9UKK3); assay: Inhibition of human PARP4 BRCT-catalytic domain (1 to 572 residues) assessed as reduction in MARylation of SRPK2 substrate after 60 mins in presence of 6-a-NAD+ by chemifluorescence assay
How it was run: (§2)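 Recombinant enzyme was tested in a 96-well plate assay that monitors MARylation of the substrate SRPK2 with the clickable 6-a-NAD+.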

[8] = target: T2, Protein mono-ADP-ribosyltransferase TIPARP (Homo sapiens, UniProt Q7Z3E1); assay: Inhibition of human PARP7 assessed as reduction in MARylation of SRPK2 substrate after 60 mins in presence of 6-a-NAD+ by chemifluorescence assay; how it was run: as §2
T2 sequence (Q7Z3E1 whole entry): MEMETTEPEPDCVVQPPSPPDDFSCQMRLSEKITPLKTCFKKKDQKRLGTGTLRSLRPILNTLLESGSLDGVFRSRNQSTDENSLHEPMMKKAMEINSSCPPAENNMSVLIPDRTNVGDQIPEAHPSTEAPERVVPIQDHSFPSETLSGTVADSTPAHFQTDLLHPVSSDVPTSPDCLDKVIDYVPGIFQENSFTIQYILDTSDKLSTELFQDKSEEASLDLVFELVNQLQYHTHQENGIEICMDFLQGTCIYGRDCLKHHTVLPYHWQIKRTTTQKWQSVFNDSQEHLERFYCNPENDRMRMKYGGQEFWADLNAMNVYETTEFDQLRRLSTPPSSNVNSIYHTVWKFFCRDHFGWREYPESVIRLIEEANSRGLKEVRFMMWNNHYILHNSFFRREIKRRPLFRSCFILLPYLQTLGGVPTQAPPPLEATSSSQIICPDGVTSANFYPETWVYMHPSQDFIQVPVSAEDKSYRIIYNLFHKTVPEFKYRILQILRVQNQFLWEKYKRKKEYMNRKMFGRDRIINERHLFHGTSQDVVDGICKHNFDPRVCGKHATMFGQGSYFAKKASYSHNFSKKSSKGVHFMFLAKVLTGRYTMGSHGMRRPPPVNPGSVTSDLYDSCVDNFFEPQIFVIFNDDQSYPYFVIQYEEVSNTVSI

Homo sapiens [9] = species: Homo sapiens; assay: Selectivity ratio of IC50 for GFP-tagged human PARP6 long isoform expressed in HEK293T cells to IC50 for human PARP10 catalytic domain; format: cell-based; how it was run: as §1
Homo sapiens [10] = species: Homo sapiens; assay: Selectivity ratio of IC50 for human PARP4 BRCT-catalytic domain (1 to 572 residues) to IC50 for human PARP10 catalytic domain; how it was run: as §1
[11] = Inhibition of GFP-tagged human PARP6 long isoform expressed in HEK293T cells assessed as reduction in auto-MARylation after 60 mins in presence of 6-a-NAD+ by chemiluminescent immunoprecipitation assay; format: cell-based
Homo sapiens [12] = species: Homo sapiens; assay: Selectivity ratio of IC50 for GFP-tagged human PARP12 expressed in HEK293T cells to IC50 for human PARP10 catalytic domain; format: cell-based; how it was run: as §1
Homo sapiens [13] = species: Homo sapiens; assay: Selectivity ratio of IC50 for human PARP7 to IC50 for human PARP10 catalytic domain; how it was run: as §1
Homo sapiens [14] = species: Homo sapiens; assay: Selectivity ratio of IC50 for GFP-tagged human PARP6 short isoform expressed in HEK293T cells to IC50 for human PARP10 catalytic domain; format: cell-based; how it was run: as §1
Homo sapiens [15] = species: Homo sapiens; assay: Selectivity ratio of IC50 for full length human PARP1 to IC50 for human PARP10 catalytic domain; how it was run: as §1
[16] = target: T3, Protein mono-ADP-ribosyltransferase PARP10 (Homo sapiens) (UniProt Q53GL7); assay: Inhibition of GFP-tagged human PARP10 expressed in HEK293T cells assessed as reduction in high molecular weight target protein MARylation after 3 hrs by Western blot analysis; format: cell-based
T3 sequence (whole entry): T1 sequence (Q53GL7 whole entry)
How it was run: (§3)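 HEK293T cells transfected with GFP-PARP10 and treated with compound at 1−100 μM for 3 h. A Western blot using an ADP-ribose binding reagent detected PARP10 auto-MARylation and PARP10-mediated MARylation of high molecular weight targets.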

Homo sapiens [17] = species: Homo sapiens; assay: Selectivity ratio of IC50 for full length human PARP2 to IC50 for human PARP10 catalytic domain; how it was run: as §1
[18] = target: T4, Protein mono-ADP-ribosyltransferase PARP16 (Homo sapiens, UniProt Q8N5Y8); assay: Inhibition of human transmembrane domain deficient His-SUMO-tagged PARP16 expressed in Escherichia coli BL21 assessed as reduction in MARylation of His6-tagged SRPK2 substrate after 60 mins in presence of 6-a-NAD+ by chemifluorescence assay; how it was run: as §2
T4 sequence (Q8N5Y8 whole entry): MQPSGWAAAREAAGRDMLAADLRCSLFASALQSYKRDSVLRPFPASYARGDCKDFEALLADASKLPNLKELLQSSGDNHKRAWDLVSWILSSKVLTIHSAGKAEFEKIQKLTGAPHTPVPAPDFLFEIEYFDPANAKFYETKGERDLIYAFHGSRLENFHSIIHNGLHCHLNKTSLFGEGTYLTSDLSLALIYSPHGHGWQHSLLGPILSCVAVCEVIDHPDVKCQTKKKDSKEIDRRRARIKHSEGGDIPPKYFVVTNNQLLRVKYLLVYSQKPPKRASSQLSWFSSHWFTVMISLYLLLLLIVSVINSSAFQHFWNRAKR

Homo sapiens [19] = species: Homo sapiens; assay: Selectivity ratio of IC50 for human PARP14 catalytic-WWE domain (1459 to 1801 residues) expressed in Escherichia coli BL21 to IC50 for human PARP10 catalytic domain; how it was run: as §1
[20] = Inhibition of GFP-tagged human PARP6 short isoform expressed in HEK293T cells assessed as reduction in auto-MARylation after 60 mins in presence of 6-a-NAD+ by chemiluminescent immunoprecipitation assay; format: cell-based
[21] = target: T3, Protein mono-ADP-ribosyltransferase PARP10 (Homo sapiens); assay: Inhibition of GFP-tagged human PARP10 expressed in HEK293T cells assessed as reduction in auto-MARylation after 3 hrs by Western blot analysis; format: cell-based; how it was run: as §3
[22] = target: T3, Protein mono-ADP-ribosyltransferase PARP10 (Homo sapiens); assay: Inhibition of human PARP10 catalytic domain assessed as reduction in auto-MARylation at 30 uM after 60 mins in presence of 6-a-NAD+ by chemiluminescent immunoprecipitation assay relative to control
[23] = Aqueous solubility of the compound; format: physicochemical; settings: buffer

Protein mono-ADP-ribosyltransferase PARP4, sequence (Q9UKK3 whole entry, the tested form may be a part): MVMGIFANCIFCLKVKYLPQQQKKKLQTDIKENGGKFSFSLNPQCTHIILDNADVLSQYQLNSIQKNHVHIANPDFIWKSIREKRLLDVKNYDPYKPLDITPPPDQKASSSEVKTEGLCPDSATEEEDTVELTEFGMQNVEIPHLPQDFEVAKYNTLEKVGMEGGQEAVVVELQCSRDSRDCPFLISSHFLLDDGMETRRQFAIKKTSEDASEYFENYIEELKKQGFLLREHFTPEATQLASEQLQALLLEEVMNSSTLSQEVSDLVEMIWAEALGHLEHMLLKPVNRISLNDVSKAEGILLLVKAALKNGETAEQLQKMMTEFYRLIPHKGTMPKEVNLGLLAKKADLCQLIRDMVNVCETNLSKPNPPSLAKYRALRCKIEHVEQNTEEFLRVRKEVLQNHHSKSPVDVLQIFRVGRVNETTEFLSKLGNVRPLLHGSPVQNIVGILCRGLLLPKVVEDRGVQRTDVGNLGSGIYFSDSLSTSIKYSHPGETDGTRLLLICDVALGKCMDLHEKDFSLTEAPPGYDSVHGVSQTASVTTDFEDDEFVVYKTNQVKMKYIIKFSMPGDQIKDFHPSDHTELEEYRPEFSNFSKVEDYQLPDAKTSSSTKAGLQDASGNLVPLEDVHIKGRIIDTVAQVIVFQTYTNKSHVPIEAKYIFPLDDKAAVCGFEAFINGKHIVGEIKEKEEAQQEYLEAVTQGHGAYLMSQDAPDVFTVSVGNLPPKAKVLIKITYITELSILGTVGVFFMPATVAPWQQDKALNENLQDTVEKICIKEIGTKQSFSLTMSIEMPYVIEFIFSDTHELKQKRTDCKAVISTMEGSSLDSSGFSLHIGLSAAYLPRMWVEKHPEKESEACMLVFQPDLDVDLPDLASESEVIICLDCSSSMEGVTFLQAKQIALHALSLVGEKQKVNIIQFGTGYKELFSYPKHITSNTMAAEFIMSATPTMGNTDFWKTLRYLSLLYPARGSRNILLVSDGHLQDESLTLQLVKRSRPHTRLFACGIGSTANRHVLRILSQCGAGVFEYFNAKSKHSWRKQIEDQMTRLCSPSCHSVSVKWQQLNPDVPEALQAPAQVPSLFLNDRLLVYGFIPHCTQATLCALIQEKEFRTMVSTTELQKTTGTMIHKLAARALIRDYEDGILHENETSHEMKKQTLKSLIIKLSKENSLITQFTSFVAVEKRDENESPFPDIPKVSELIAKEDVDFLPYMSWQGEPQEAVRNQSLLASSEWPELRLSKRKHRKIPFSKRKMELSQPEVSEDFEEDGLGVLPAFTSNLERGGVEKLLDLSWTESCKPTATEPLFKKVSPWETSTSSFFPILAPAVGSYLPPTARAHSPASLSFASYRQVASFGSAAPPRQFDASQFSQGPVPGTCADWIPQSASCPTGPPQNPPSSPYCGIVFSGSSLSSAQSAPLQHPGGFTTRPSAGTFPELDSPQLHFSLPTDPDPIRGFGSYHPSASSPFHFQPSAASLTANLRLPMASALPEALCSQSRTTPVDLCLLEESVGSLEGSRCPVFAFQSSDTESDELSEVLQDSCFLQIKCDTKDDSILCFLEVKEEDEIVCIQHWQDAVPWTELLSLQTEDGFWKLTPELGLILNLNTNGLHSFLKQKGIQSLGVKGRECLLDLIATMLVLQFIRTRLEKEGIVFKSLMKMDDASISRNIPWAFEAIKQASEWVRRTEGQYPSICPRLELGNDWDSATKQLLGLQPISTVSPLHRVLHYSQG

Compound: Cc1c(-c2cccnc2)ccc2c1CCNC2=O
- IC50 [1]: 2.5 µM

- IC50 [1]: > 50 µM
Compound: O=C1NCCc2cc(Cc3ccccc3)ccc21

Compound: Cc1c(-c2ccc3[nH]ccc3c2)ccc2c1CCNC2=O
- IC50 [1]: 1.1 µM

Compound: O=C1NCCc2cc(Br)ccc21
- IC50 [1]: 17.1 µM

- IC50 [1]: 2.7 µM
Compound: Cc1c(-c2cncc(C(F)(F)F)c2)ccc2c1CCNC2=O

Compound: Cc1ccc2c(c1)CCNC2=O
- IC50 [1]: 33.1 µM

Compound: Cc1c(-c2cnc3[nH]ccc3c2)ccc2c1CCNC2=O
- IC50 [1]: 0.71 µM

Compound: O=C1NCCc2c1cccc2-c1ccccc1
- IC50 [1]: 35 µM

- IC50 [1]: 2.2 µM
Compound: Cc1c(-c2cncc(F)c2)ccc2c1CCNC2=O

Compound: O=C1NCCc2cc(-c3cccc(F)c3)ccc21
- IC50 [1]: 1.4 µM

- Ratio IC50 (Homo sapiens [2]): > 37
- Ratio IC50 (Homo sapiens [3]): > 37
- Ratio IC50 (Homo sapiens [5]): 2.5
- Ratio IC50 (Homo sapiens [6]): 23
- IC50 [7]: > 100 µM
- IC50 [8]: 19 µM
- Ratio IC50 (Homo sapiens [10]): > 37
- IC50 [11]: > 30 µM
- Ratio IC50 (Homo sapiens [13]): 7
- Ratio IC50 (Homo sapiens [15]): > 37
- IC50 [1]: 1.8 µM
- inhibition [16]: Dose-dependent effect
- Ratio IC50 (Homo sapiens [17]): > 37
- IC50 [18]: 6.7 µM
- Ratio IC50 (Homo sapiens [19]): 22
- IC50 [20]: > 30 µM
- inhibition [21]: Dose-dependent effect
- inhibition [22]: 80%
Compound: Cc1c(-c2ccnc(C(F)(F)F)c2)ccc2c1CCNC2=O
- Ratio IC50 (Homo sapiens [4]): > 10
- Ratio IC50 (Homo sapiens [9]): > 10
- Ratio IC50 (Homo sapiens [12]): > 10
- Ratio IC50 (Homo sapiens [14]): > 10

Compound: Cc1c(-c2ccccc2)ccc2c1CCNC2=O
- IC50 [1]: 1.6 µM
- solubility [23]: Insoluble

- IC50 [1]: 1.6 µM
Compound: CC(=O)c1cccc(-c2ccc3c(c2)CCNC3=O)c1
